A selection: hits, their analogues and other compounds. The true share with any hit is near 8.8%.
S1P3 ag = human S1P3 receptor agonists, primary screen, cell-based, primary and confirmation, NFAT-BLA reporter; Sphingosine 1-phosphate receptor 3 (Homo sapiens), Q99500; S1P3 NFAT-BLA reporter cells, agonism, FRET ratio; relative to 1 µM S1P, basal subtracted; activation, % at 4.5 µM; 0.1% of 60,000 active;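 active = activation above the screen-wide mean plus 3 SD, cut at about 4.5% in these data, passing the limit was not always enough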
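Benchmarks: high control 1 µM S1P / System: stable CHO line with human S1P3, Gα16, NFAT-BLA reporter / Dosing: single compound concentration, 4.5 µM final / Timing: 4 h compound at 37 °C, 2 h substrate at RT / Measured by: FRET β-lactamase substrate fluorescence, excitation 405 nm, 460/535 nm emission ratio, background-subtracted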
S1P1 ag pot = S1P1 agonists and agonism potentiators, primary screen, cell-based, primary and confirmation screens, CRE-bla reporter. Sphingosine 1-phosphate receptor 1 (Homo sapiens), P21453. S1P1 CRE-bla cells, forskolin, beta-lactamase FRET, potentiator mode; S1P1 agonist co-added at EC20, 2 nM; 100% = saturating reference agonist, 0% = basal. activation, % at 9.5 µM. 0.57% of 56,000 active;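 active = activation above a cutoff set at the mean activation of all tested compounds plus 3 SD, cut at about 54% in these data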;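 also: forskolin at 4 µM as EC80 and the EC20 agonist is SEW2871; 100% = SEW2871 at its EC100 plus forskolin at EC80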
SF-1 act = activators of human SF-1, primary screen, cell-based, CHO-K1, Gal4-SF-1 LBD, luciferase luminescence; Steroidogenic factor 1 (Homo sapiens), Q13285; CHO-K1 Gal4-SF-1 LBD luciferase reporter; % increase over DMSO SF-1-specific signal; activation, % at 10 µM; 1.9% of 65,000 active;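 active = activation above the mean activation of all tested compounds plus 3 SD, cut at about 50% in these data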
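Test system: CHO-K1 cells co-transfected with Gal4 DBD–human SF-1 LBD, 5xGal4 luciferase reporter. Quantity: 4,000 cells per well. Compound: 10 µM only. Incubation: compound added 1 h post-seeding, 20 h exposure at 37 °C, 5% CO2. Detection: SteadyLite luciferase luminescence. Replication: one test per compound.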
M1 ag = M1 muscarinic receptor agonists, primary screen, CHO-M1 cells, Fluo-4 calcium, agonist mode; 3% of 64,000 active; Muscarinic acetylcholine receptor M1; B-score at 10 µM; Fluo-4 calcium fluorescence; stronger effect = higher value;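 active = fluorescence rise, raw or as B-score row- and column-corrected plate score, outside the 99.7% band of its plate's samples, either direction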
M1 antag = antagonists of rat M1 muscarinic receptor; CHO-M1 cells, Fluo-4 calcium, ACh EC80 antagonist mode; stronger effect = lower value; AID 628, 2007; B-score at 10 µM; 3.4% of 64,000 active;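 active = calcium fluorescence response, raw or row-and-column corrected B-score, differing from the plate sample mean either way at a set confidence level, mostly lower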
Target sequence (P08482 whole entry, looked up): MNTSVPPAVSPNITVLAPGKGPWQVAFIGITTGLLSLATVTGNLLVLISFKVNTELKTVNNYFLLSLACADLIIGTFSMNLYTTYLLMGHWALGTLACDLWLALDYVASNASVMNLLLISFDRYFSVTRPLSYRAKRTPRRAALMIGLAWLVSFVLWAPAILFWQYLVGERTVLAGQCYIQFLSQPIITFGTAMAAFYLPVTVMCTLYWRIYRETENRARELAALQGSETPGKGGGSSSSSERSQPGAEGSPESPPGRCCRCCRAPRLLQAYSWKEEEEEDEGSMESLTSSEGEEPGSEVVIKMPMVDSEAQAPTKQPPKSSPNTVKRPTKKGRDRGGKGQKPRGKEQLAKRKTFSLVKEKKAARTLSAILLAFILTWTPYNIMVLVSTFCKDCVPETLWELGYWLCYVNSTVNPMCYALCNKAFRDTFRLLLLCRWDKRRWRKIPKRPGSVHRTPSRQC
RORA act = activators of orphan receptor RORA, primary screen, cell-based, luminescence; 1.5% of 65,000 active; AID 560, 2006; CHO-K1 Gal4-RORA LBD luciferase reporter; percent increase over mock-subtracted basal signal; activation, % at 10 µM;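 active = activation above the mean of all tested compounds plus 3 SD, cut at about 49% in these data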;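 also: 0% = DMSO-treated RORA cells and 100% = added signal equal to DMSO minus mock-transfected cells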
M1 agonist conf = rat M1 muscarinic receptor agonists, confirmation, CHO-M1 cells, Fluo-4 calcium, duplicate retest; shares compounds with M1 ag; Fluo-4 calcium fluorescence, agonist mode; actives lie on both sides; fluorescence change (max-min) at 10 µM; 19% of 1,700 active;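 active = fluorescence change differs from the solvent-only DMSO control mean at a set confidence level in both duplicate runs; inconclusive = differs from solvent-only control mean in just one of two runs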;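 also: an EC20 dose of acetylcholine follows compound addition during the same imaging run; raw fluorescence intensity difference in instrument units with no normalization to controls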
M4 ag counter = agonist activity at rat M4 receptor, confirmation, counter-screen for M1 allosteric modulator project, cell-based, agonist mode. shares compounds with M1 ag. CHO M4/Gqi5 cells, Fluo-4 calcium fluorescence; actives lie on both sides. fluorescence change (max-min) at 10 µM. 9% of 1,700 active. AID 1741, 2009;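 active = fluorescence change differing from the plate's solvent-only control wells at 99.7% confidence in both duplicates, whether higher or lower; inconclusive = differs from solvent controls in only one of two duplicates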
The depositor's hits bear a star; ? = inconclusive; nt = no result shown.

SMILES	S1P3 ag	S1P1 ag pot	SF-1 act	M1 ag	M1 antag	RORA act	M1 agonist conf	M4 ag counter
COc1ccc(-n2cnnc2SCC(=O)N(C)C2CCS(=O)(=O)C2)cc1 (stereo not given)	0	-45	3	-0.19	0.044	-1	nt	nt
COc1cccc(C2=CC(c3ccc(C)cc3)n3ncnc3N2)c1 (stereo not given)	-1	4	-7	8*	-1.1	7	165*	?
CCOC(=O)C(C)Sc1ncnc2c1nnn2-c1ccc(F)cc1 (stereo not given)	0	-13	-2	-0.41	-0.82	0	nt	nt
O=C(CSc1nnc(-c2ccc(O)cc2)o1)N1CCOCC1	0	-4	29	-0.1	-0.092	45	nt	nt
CC(Oc1ccc(Cl)cc1Cl)C(=O)Nc1ccncc1 (stereo not given)	-2	25	-15	7.3*	-1	5	-5	-19
Cc1ccc(-c2nnc(N3CCN(c4ccccn4)CC3)c3ccccc23)cc1	-1	21	-4	2*	-3.5*	-6	?	-53
CC(=O)Nc1ccc(N2CCN(Cc3ccccc3F)CC2)cc1	nt	nt	-9	-0.0094	-0.15	-3	nt	nt
COc1ccc(-c2nc(CS(=O)(=O)CC(=O)Nc3ccc(Cl)cc3)c(C)o2)cc1	0	-1	-1	-0.011	-0.0014	8	nt	nt
O=C(C1CC1)N1CCc2cc(Br)cc(S(=O)(=O)N3CCOCC3)c21	nt	nt	8	3*	0.076	10	-4.8	-20
O=C(Nc1cccc(NC(=O)c2ccc(Br)o2)n1)c1ccc(Br)o1	nt	nt	4	1.7	1.3	-14	nt	nt
N#Cc1c(N)sc2c1CCCCCC2	0	nt	5	-0.87	0.47	18	nt	nt
OCCN1CCN(c2nc(-c3ccccc3)nc3c2oc2ccccc23)CC1	0	-19	-7	0.12	1.1	9	nt	nt
O=C(CSCc1ccc(Cl)cc1)c1ccco1	nt	nt	19	0.36	0.42	-5	nt	nt
CCCCCCNC(=O)C(C(=O)OCC)C1CCCCC1 (stereo not given)	-1	nt	9	0.21	-0.98	-4	nt	nt
COc1ccc(C(=O)Nc2ccc(Cl)cc2C(=O)NCc2ccco2)cc1OC	-2	-32	6	13*	-0.1	-2	-14	-16
CCCC1(CCC)NC(=O)N(CC(=O)Nc2cccc(OC)c2)C1=O	1	8	1	-1.1	0.57	-13	nt	nt
Cc1ccc(C(c2nnnn2CCC(C)C)N2CCN(C)CC2)cc1 (stereo not given)	0	12	11	-0.85	-0.12	0	nt	nt
Cc1nc2nc(-c3ccco3)[nH]n2c(=O)c1Cc1ccccc1	-2	-8	6	3.6*	1.1	-7	-10	-27
c1ccc2c(c1)[nH]c1nc(SCCN3CCOCC3)nnc12	-1	nt	33	1.1	0.14	9	nt	nt
Cc1cc(C)n(C(C)n2nc(C)cc2C)n1	-1	12	12	-0.066	0.021	11	nt	nt
CCCCOC(=O)Cn1c(=O)c2c(nc(Br)n2Cc2ccccc2)n(C)c1=O	0	4	3	7.5*	-0.009	1	-18	-45
Cc1nn(-c2ccccc2)c(C)c1C(=O)OC/C(O)=C(\C#N)c1nc2ccccc2[nH]1	-1	-27	4	2.9*	0.65	28	-21*	-53
O=C(C1CCN(Cc2cc(Cl)ccc2O)CC1)N1CCN(Cc2ccccc2)CC1	0	14	4	5.6*	0.17	1	?	-41
CCCCOCP(=O)(CCCC)COCCCC	-1	-22	-2	-0.15	-0.38	9	nt	nt
Nc1nc(C(=O)N2CCOCC2)nn1S(=O)(=O)c1ccc(Cl)cc1	nt	nt	-4	0.83	0.13	7	nt	nt
SMILES	S1P3 ag	S1P1 ag pot	SF-1 act	M1 ag	M1 antag	RORA act	M1 agonist conf	M4 ag counter
CCN=C1SC(C(=O)Nc2ccc(Cl)c(Cl)c2)CC(=O)N1CC (stereo not given)	-4	-6	-2	6.7	-0.5	0	nt	nt
COc1ccccc1CCn1cnc2c3cc(C)ccc3n(C)c2c1=O	0	-23	-2	1.8*	-0.44	-3	?	-81
CCCc1[nH]nc2c1C(CCc1ccccc1)C(C#N)=C(N)O2 (stereo not given)	-1	4	23	2.7*	0.095	-8	?	-24
CC(=O)Oc1ccccc1-c1nc(C)nc(N(C)C(C)=O)n1	-1	-63	13	2.4	0.042	7	nt	nt
Cc1ccc(C)c(OCC(O)CN2C(C)CCCC2C)c1 (stereo not given)	0	12	-1	2.5*	-1.5*	1	-29*	-55
COc1ccc(Cl)cc1NC(=O)c1nc2nc(C)cc(C(F)F)n2n1	0	-8	-10	-0.44	1.1	-14	nt	nt
COc1ccccc1N1CCN(C(=O)CCCC2=NS(=O)(=O)c3ccccc3N2)CC1	-1	17	6	3.2*	-0.0014	14	-22*	-54
CC(=O)N1CCN(C2=Nc3cccc4cccc2c34)CC1	0	19	16	9.5*	-0.69	13	101*	92*
CN(C)c1oc(-c2ccccc2F)nc1C#N	0	-15	-1	8.3*	-1.1	-4	-14	-45
CC(C)Oc1cccc(C(=O)O)c1	0	-1	-5	1.4	0.97	5	nt	nt
C=CCN(CC=C)S(=O)(=O)c1ccc2nc(NC(=O)C(C)C)sc2c1	-2	-3	20	8.5*	-2.4*	60*	?	-29
N#CC1(c2nc3ccccc3[nH]2)CC1c1ccc2c(c1)OCO2 (stereo not given)	-1	-10	9	2.9*	0.29	19	-34*	-82
Cn1c(=O)n(CC(=O)OCc2ccccc2)c(=O)c2c1nc1n2CCCN1C1CCCCC1	-1	5	-15	-0.73	0.69	-8	nt	nt

Compound activity from PubChem BioAssay.
